Hits are enriched below; roughly 2.1% of the tested compounds scored in any of these assays.
LMPTP inh – LMPTP (human) inhibition; P24666; recombinant LMPTP-A, OMFP fluorogenic substrate, fluorescence intensity; inhibition, % at 20 µM; 0.22% of 360,000 active; AID 651560;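 active = compounds that cut the enzyme signal by at least half of the control window in the single-dose screen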;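 note: plate controls were DMSO wells with enzyme plus substrate for no effect and substrate without enzyme for full effect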
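Material: LMPTP-A; amount: 0.625 nM enzyme; doses: single 20 µM dose; times: reaction 50 min, room temperature, dark; technique: fluorescence intensity of OMFP turnover product; benchmarks: no-enzyme and uninhibited controls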
Scp-1 inhibitor – blocks human Scp-1 phosphatase activity | Q9GZU7 | Recombinant Scp1, phosphopeptide, malachite green phosphate absorbance | inhibition, % at 20 µM | 0.88% of 340,000 active;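 active = inhibition above about 50% at 20 µM, limit read from the data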;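 note: plate controls were DMSO wells with enzyme for no effect and wells lacking enzyme for full effect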
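Test system: SCP-1 phosphatase catalytic domain, residues 76-261 | Compound dosing: One concentration, 20 µM, with 1.0% DMSO | Schedule: 45 min room-temperature reaction, 5 min colour, 30 min stabiliser | Detection: Absorbance at 630 nm | Read-out basis: % inhibition of SCP-1 phosphate liberation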
DNMT1 inh – blocks human DNA methyltransferase DNMT1; inhibition (reported as % activation of signal), % at 10 µM; 0.83% of 360,000 active; DNMT1 molecular beacon, Hinp1I cleavage, fluorescence; in the data active = inhibition above about 50%
SUMO1 PPI mod – modulators of human SUMO1-mediated protein-protein interactions; P63165; SUMO1 binding to a labelled peptide, TR-FRET, 1 h; inhibition, % at 20 µM; 0.33% of 360,000 active; AID 602429; in the data active = inhibition above about 37%
Target sequence (P63165 whole entry, looked up): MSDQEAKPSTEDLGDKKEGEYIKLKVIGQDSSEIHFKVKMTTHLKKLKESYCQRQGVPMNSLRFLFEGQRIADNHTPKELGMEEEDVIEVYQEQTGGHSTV
GRK2 inh – inhibitors of human GRK2 displacing RNA aptamer; P25098; bead flow cytometry, FAM-aptamer displacement from GRK2; inhibition of aptamer binding, % at 10 µM; 0.59% of 330,000 active;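 active = inhibition of aptamer binding above 40%, roughly 3 SD of noise, on plates passing a quality check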;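 note: median bead fluorescence of bound FAM aptamer so fluorescent compounds give negative values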
Target sequence (P25098 whole entry, looked up): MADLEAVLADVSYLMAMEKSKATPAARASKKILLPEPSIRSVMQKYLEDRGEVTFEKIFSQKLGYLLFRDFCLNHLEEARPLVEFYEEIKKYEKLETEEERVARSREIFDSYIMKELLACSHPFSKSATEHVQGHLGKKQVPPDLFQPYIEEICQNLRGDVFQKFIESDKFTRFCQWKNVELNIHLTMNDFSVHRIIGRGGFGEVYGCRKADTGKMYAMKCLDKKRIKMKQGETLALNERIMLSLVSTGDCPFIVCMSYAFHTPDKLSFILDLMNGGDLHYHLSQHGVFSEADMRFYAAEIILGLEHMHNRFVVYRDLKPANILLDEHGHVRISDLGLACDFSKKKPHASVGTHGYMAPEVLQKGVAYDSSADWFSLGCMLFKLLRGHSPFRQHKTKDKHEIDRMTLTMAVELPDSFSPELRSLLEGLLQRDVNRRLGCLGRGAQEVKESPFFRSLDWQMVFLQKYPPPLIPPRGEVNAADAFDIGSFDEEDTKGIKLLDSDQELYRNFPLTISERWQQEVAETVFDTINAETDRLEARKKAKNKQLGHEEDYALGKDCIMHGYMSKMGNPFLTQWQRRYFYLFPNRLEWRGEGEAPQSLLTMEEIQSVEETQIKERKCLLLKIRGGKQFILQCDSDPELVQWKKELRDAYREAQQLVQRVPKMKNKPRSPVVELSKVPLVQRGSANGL
STEP block – blocks human striatal-enriched tyrosine phosphatase | P54829 | inhibition, % at 20 µM | recombinant STEP, OMFP fluorogenic substrate, fluorescence | AID 588621 | 0.25% of 360,000 active;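 active = inhibition at 20 µM, scaled per plate between control wells, above about 37%, limit read from the data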;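 note: 0% = DMSO with enzyme and substrate and 100% = substrate only without enzyme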
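System: STEP (striatal-enriched tyrosine phosphatase) enzyme, cell-free; medium: Bis-Tris pH 6.0 buffer with DTT, detergent; dosing: 20 µM, 1% DMSO; times: reaction 20 min, ambient temperature; detection: fluorescence, 480/540 nm; read-out basis: normalized % inhibition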
Scp-1 conf – Scp-1 (human) inhibition, single-dose confirmed | inhibition, % at 20 µM | 61% of 2,500 active | shares compounds with Scp-1 inhibitor | recombinant SCP-1 catalytic domain, phosphate release, malachite green absorbance;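 note: plate controls were DMSO with enzyme for no effect and buffer wells lacking enzyme for full effect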
MG interference – interferes with malachite green readout, flagging false Scp-1 hits | AID 540313 | shares compounds with Scp-1 inhibitor | Colorimetric interference counterscreen, malachite green absorbance 630 nm | 2,500 tested, under 10 active | apparent inhibition (interference), % at 20 µM;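 note: compounds added after enzyme reaction finished so only phosphate colour detection is probed; plate controls were DMSO wells with completed Scp-1 reaction for no effect and substrate wells lacking enzyme for full effect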
Scp-1 Tm shift – Scp-1 (human) binding by thermal shift; shares compounds with Scp-1 inhibitor; Recombinant SCP1, Sypro Orange thermal shift Tm; thermal shift relative to vanadate control, % at 40 µM; 25% of 1,500 active; AID 540329;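 active = substances whose mean melting-temperature shift, as a percentage of the reference inhibitor's shift, reaches about 5.3%, limit read from the data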;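 note: 0% = Tm of DMSO wells and 100% = Tm with sodium orthovanadate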
An asterisk follows results filed as active; . = no result shown; ! = not confirmed by another sample.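 Rule for the calls, unless noted: active = inhibition of at least 30% at 20 µM; inactive = the rest.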

SMILES | LMPTP inh | Scp-1 inhibitor | DNMT1 inh | SUMO1 PPI mod | GRK2 inh | STEP block | Scp-1 conf | MG interference | others
CC(=O)c1cccc(N=Nc2c(-c3ccccc3)[nH]n(-c3ccccc3)c2=O)c1 | 1.7 | -5.2 | -3.0 | -2.7 | 0.0 | 2.2 | . | .
Cc1nc(S/C(=C\c2ccc(OCc3ccccc3Cl)cc2)C(=O)O)n[nH]1 | -1.6 | 11.4 | -5.4 | 5.4 | 1.0 | 2.3 | . | .
COC(=O)C1CCN(C(=O)COC(=O)CNS(=O)(=O)c2ccc(SC)c([N+](=O)[O-])c2)CC1 | 6.4 | 74.4* | 23.9 | -29.7 | 12.0 | 11.4 | 42.7* | -21.1 | Scp-1 Tm shift=-14.8
Cc1ccc(C(=O)Nc2nnc(CC(=O)N/N=C/c3ccncc3)s2)cc1 | 14.1 | -2.8 | -7.8 | 5.6 | 0.0 | 5.9 | . | .
CC1CCc2c(sc3ncnc(SCC(=O)Nc4ccc(C(=O)O)cc4)c23)C1 (stereo not drawn) | 36.4 | -5.5 | 2.4 | 18.6 | 0.0 | 2.1 | . | .
COC(=O)c1cccc(NC(=O)CCN2C(=O)NC(C)(C)C2=O)c1 | -1.5 | . | -1.4 | -3.9 | . | 0.3 | . | .
Cc1sc2ncnc(SCC(=O)Nc3ncccc3O)c2c1C | 8.2 | 59.0* | 29.0 | 20.5 | 5.0 | 4.8 | 71.8* | -1.9 | Scp-1 Tm shift=9.8*
C=CCN(C(=O)CNC(=O)c1cccs1)C(C(=O)NC1CCCCC1)c1cccnc1 (stereo not drawn) | -0.6 | -0.8 | -1.8 | -4.6 | 1.0 | -1.7 | . | .
CCCCc1ccc(S(=O)(=O)Nc2cc(C)on2)cc1 | -1.0 | 69.5* | 0.5 | -4.5 | 0.0 | 2.3 | -19.1 | -20.8
CC1CCCN(C(=O)c2ccc(Br)c(S(=O)(=O)N3CCOCC3)c2)C1 (stereo not drawn) | -0.6 | -2.8 | -1.1 | 2.0 | 1.0 | 0.7 | . | .
CCC(C)[C@H]1CN=C(N)N1CCc1cccc(F)c1 (stereo partly drawn) | -1.6 | -0.2 | 0.1 | -3.7 | 3.0 | -2.0 | . | .
CCOc1ccc(N2CC(C(=O)Nc3ccc(N4CCOCC4)cc3)CC2=O)cc1 (stereo not drawn) | -0.9 | -0.6 | -2.2 | -1.5 | 0.0 | -2.2 | -2.1 | -14.5
Cc1ccc(S(=O)(=O)N2CCOCC2)cc1NC(=O)CSCc1c(C)noc1C | -1.6 | 2.3 | 2.7 | 2.7 | 0.0 | -0.9 | . | .
CSc1ccc(CNCC2CCCO2)cc1 (stereo not drawn) | -2.2 | 0.3 | -0.2 | -2.3 | 2.0 | -4.9 | . | .
CCOc1ccc(S(=O)(=O)Nc2cc(SCC(=O)O)c(O)c3ccccc23)cc1 | 2.8 | 11.0 | -2.4 | 11.8 | 2.0 | 4.5 | . | .
COc1ccc(C2CCCN2CC(O)COc2ccccc2C(C)C)cc1 (stereo not drawn) | 1.3 | 61.0* | 0.3 | -3.1 | 0.0 | 0.4 | -22.4 | -18.1
CC(=O)c1c(C)[nH]c(C(=O)CN2CCN(S(=O)(=O)c3ccccc3[N+](=O)[O-])CC2)c1C | -0.4 | 3.5 | -1.7 | -4.9 | 6.0 | 0.3 | . | .
Cc1c(C(=O)O)sc2nc3n(c(=O)c12)CCC3 | 0.5 | 63.5* | 23.1 | 2.3 | 6.0 | 7.1 | 54.7* | -5.2 | Scp-1 Tm shift=2.8
c1ccc(CN2CCC(N3CCC(N4CCCCCC4)CC3)CC2)cc1 | -5.7 | -12.1 | -4.5 | -33.2 | 0.0 | 0.3 | . | .
O=C(NC(=O)c1ccccc1O)c1ccc(C(F)(F)F)cc1 | 6.3 | 82.6* | 0.5 | 6.1 | 0.0 | 25.8 | 67.6* | -12.3 | Scp-1 Tm shift=0.1
CN(Cc1ccccc1)C(=O)c1ncn(C)c1C(=O)N(C)Cc1ccccc1 | -0.1 | 93.4* | 10.8 | -3.3 | 1.0 | -3.3 | 84.6* | -17.2 | Scp-1 Tm shift=-3.5
CC(=O)Nc1ccc(CNc2nc(NC(C)C)nc3ccsc23)cc1 | 49.1 | . | -1.3 | -0.1 | . | 0.8 | . | .
Cn1c(=O)c(NC(=O)c2ccccc2)c2n(c1=S)CCCCC2 | -1.3 | 54.9* | 8.6 | 2.5 | 0.0 | -2.0 | 36.3* | -14.0 | Scp-1 Tm shift=-20.4
COc1ccc(/C=C2\SC(=S)N(CCC(=O)Nc3ccc(C(=O)O)cc3)C2=O)cc1 | 89.9* | 86.7* | 0.1 | -19.5 | 2.0 | 94.9* | 68.9* | -13.6 | Scp-1 Tm shift=20.8*
Cc1ccccc1S(=O)(=O)N(C)C[C@H]1OCc2cn(nn2)CCCC(=O)N([C@H](C)CO)C[C@@H]1C | 0.4 | . | 1.0 | 4.3 | . | -2.6 | . | .
SMILES | LMPTP inh | Scp-1 inhibitor | DNMT1 inh | SUMO1 PPI mod | GRK2 inh | STEP block | Scp-1 conf | MG interference | others
Cc1ccc(S(=O)(=O)N2CCN(C(=O)/C=C/c3ccco3)CC2)cc1 | 3.3 | 70.9* | 37.9 | -7.9 | 20.0 | 3.4 | 70.6* | -3.8 | Scp-1 Tm shift=-4.0
Cc1nn(CC(=O)NCc2cccs2)c(=O)c2nn(-c3ccccc3)c(C)c12 | -2.2 | 50.7* | -2.5 | -2.1 | 10.0 | -2.0 | -18.4 | -18.4
CC(C)(C)OC(=O)NCCc1onc(-c2cccc([N+](=O)[O-])c2)c1C(=O)O | -0.6 | . | 8.8 | -16.9 | . | -2.1 | . | .
O=C(NNC(=O)c1ccc(NC(=O)c2ccccc2)cc1)c1ccccc1 | 22.4 | 61.6* | 25.0 | 7.5 | 0.0 | 31.8 | 1.4 | -19.5
CC1CCN(C(=O)COC(=O)/C=C/c2ccco2)CC1 | 2.2 | 65.0* | 37.9 | -11.7 | 51.0* | 9.9 | 25.0 | -16.7
O=C(NCCCc1ccccc1)C1CC(=O)N(c2ccc3c(c2)OCCO3)C1 (stereo not drawn) | 1.5 | -2.4 | -7.5 | 2.0 | 0.0 | 1.6 | . | .
CC1(c2ccccc2)NC(=O)N(CC(=O)N2CCN(S(=O)(=O)c3ccccc3[N+](=O)[O-])CC2)C1=O (stereo not drawn) | -0.5 | 50.2* | 2.3 | -7.0 | 3.0 | 2.8 | 8.6 | -12.0
CC1CCc2nc3ccccc3c(C(=O)OCC(=O)N3CCc4ccccc43)c2C1 (stereo not drawn) | 4.9 | 50.1* | 4.8 | 8.1 | 4.0 | 1.2 | -19.7 | -17.5
O=C(N/N=C/c1ccc2ccccc2c1)c1ccc(COc2ccc3c(c2)CCC3)o1 | 32.2 | 101.8* | 17.3 | -0.6 | 0.0 | 5.1 | 70.9* | -17.8 | Scp-1 Tm shift=-21.0
COc1ccc(-c2cc3nc(C)cc(N4CC(C)CC(C)C4)n3n2)cc1 (stereo not drawn) | 6.1 | 35.9 | -2.6 | -0.7 | 0.0 | 0.8 | . | .
Cc1ncc([N+](=O)[O-])n1CC(=O)Nc1ccc(F)cc1F | -0.6 | -9.0 | 6.6 | -3.6 | 0.0 | -3.7 | . | .
CSc1ccccc1NC(=O)CSc1nnc(Cc2ccccc2)o1 | -1.3 | -5.2 | 2.5 | 0.0 | 3.0 | -0.3 | . | .
COc1cccc(C(=O)NCC(=O)N/N=C/c2cccc(OC(=O)c3ccc([N+](=O)[O-])cc3)c2)c1 | 0.6 | -6.9 | -0.9 | -5.9 | 4.0 | 3.2 | . | .

From PubChem
